According to ChEMBL document CHEMBL4152184, “NB 06: From a simple lysosomotropic aSMase inhibitor to tools for elucidating the role of lysosomes in signaling apoptosis and LPS-induced inflammation” (Eur J Med Chem, 2018):
Activity calls are given as the source filed them. The rule behind the calls is not given here.

Experiments:
MONO-MAC-6 [1] = assay: Upregulation of CXCL3 mRNA expression level in LPS-stimulated human MONO-MAC-6 cells at 5 uM preincubated for 30 mins followed by LPS stimulation measured after 4 hrs by oligonucleotide array hybridization assay (reference value: 13.52); format: functional
MONO-MAC-6 [2] = assay: Downregulation of PTX3 mRNA expression level in LPS-stimulated human MONO-MAC-6 cells at 5 uM preincubated for 30 mins followed by LPS stimulation measured after 1 hr by oligonucleotide array hybridization assay (reference value: 1.10); format: functional
Method in brief: (§1)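 Total RNA was isolated, transcribed and labeled with DY-647 dye, then co-hybridized with DY-548-labeled cDNA from untreated cells on an inflammation oligonucleotide chip (780 gene probes). Differential expression >1.5 was taken as significant.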

MONO-MAC-6 [3] = assay: Upregulation of CXCL10 mRNA expression level in LPS-stimulated human MONO-MAC-6 cells at 5 uM preincubated for 30 mins followed by LPS stimulation measured after 2 hrs by oligonucleotide array hybridization assay (reference value: 1.73); format: functional
PBMC = assay: Inhibition of TNFalpha-stimulated apoptosis in human PBMC assessed as apoptotic cells at 2 uM preincubated for 30 mins followed by TNFalpha stimulation measured after 4 hrs by YO-PRO-1/Hoechst 33342 staining based assay relative to control; format: functional; parameters: scale not given: the % may be the effect or the level left
Method in brief: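 PBMC pre-incubated 30 min with 2 μM compound, then stimulated with mmLDL (27 μg/mL; line 5) or TNFalpha (3 ng/mL; line 1) for 4 h. Apoptotic cells stained with YO-PRO-1 and all cells with Hoechst 33342. Each plate had control, stimulus, compound alone and compound plus stimulus; n = 3. Values are on a 0% (untreated control, corrected for spontaneous apoptosis) to 100% (stimulus alone) scale; means ± SE.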

[4] = target: T1, Acid ceramidase (Homo sapiens) (UniProt Q13510); assay: Inhibition of acid ceramidase in human PBMC assessed as ratio of C16-ceramide/lipid phosphate level at 10 uM incubated for 30 mins measured after 4 hrs by HPLC method; format: cell-based
T1 sequence (whole entry): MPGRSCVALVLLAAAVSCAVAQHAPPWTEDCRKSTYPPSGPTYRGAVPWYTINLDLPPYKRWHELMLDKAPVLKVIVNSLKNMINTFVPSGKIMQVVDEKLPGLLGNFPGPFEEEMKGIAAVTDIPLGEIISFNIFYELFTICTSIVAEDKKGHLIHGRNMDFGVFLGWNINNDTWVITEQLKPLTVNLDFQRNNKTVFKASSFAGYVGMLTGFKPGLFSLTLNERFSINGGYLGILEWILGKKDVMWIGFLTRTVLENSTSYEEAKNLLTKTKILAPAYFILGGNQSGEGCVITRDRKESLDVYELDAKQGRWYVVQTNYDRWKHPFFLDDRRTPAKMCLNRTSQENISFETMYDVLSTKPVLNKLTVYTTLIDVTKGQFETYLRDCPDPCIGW
Method in brief: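 Human macrophages from primary culture were preincubated 30 min with 10 µM compound. They were then stimulated 4 h with mmLDL (54 µg/mL), TNFalpha (3 ng/mL) or exogenous C6-ceramide (10 µM), or left unstimulated. Individual ceramide species (C16 and C24:1) were quantified in the cell lipid extracts.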

MONO-MAC-6 [5] = assay: Upregulation of CCL4 mRNA expression level in LPS-stimulated human MONO-MAC-6 cells at 5 uM preincubated for 30 mins followed by LPS stimulation measured after 4 hrs by oligonucleotide array hybridization assay (reference value: 18.52); format: functional
MONO-MAC-6 [6] = assay: Upregulation of CXCL10 mRNA expression level in human MONO-MAC-6 cells at 5 uM incubated for 30 mins measured after 1 hr by oligonucleotide array hybridization assay relative to control; format: functional
MONO-MAC-6 [7] = assay: Downregulation of CXCL3 mRNA expression level in LPS-stimulated human MONO-MAC-6 cells at 5 uM preincubated for 30 mins followed by LPS stimulation measured after 1 hr by oligonucleotide array hybridization assay (reference value: 1.18); format: functional; method in brief: as §1
MONO-MAC-6 [8] = assay: Downregulation of ICAM1 mRNA expression level in human MONO-MAC-6 cells at 5 uM incubated for 30 mins measured after 4 hrs by oligonucleotide array hybridization assay relative to control; format: functional; method in brief: as §1
[9] = target: T2, Sphingomyelin phosphodiesterase (Homo sapiens) (UniProt P17405); assay: Inhibition of mmLDL-stimulated acid sphingomyelinase in human PBMC lysates up to 10 uM preincubated for 30 mins followed by mmLDL stimulation measured after 4 hrs by YO-PRO-1/Hoechst 33342 staining based assay
T2 sequence (whole entry): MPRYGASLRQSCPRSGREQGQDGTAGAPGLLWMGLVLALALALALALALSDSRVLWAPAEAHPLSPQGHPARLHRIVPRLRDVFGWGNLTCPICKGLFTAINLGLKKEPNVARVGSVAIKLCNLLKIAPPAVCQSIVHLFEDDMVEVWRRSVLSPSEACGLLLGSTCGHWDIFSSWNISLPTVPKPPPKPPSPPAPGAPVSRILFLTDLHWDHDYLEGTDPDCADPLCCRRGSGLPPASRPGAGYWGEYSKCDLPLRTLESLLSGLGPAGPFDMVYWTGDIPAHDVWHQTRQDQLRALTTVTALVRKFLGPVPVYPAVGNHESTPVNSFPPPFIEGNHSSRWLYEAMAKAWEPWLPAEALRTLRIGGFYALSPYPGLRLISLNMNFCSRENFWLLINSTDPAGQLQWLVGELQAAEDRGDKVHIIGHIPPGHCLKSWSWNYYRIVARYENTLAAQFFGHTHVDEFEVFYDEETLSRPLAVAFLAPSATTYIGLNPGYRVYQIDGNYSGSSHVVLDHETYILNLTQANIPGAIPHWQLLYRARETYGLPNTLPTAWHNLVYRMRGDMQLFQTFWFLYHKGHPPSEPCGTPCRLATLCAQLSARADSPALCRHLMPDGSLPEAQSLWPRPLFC

MONO-MAC-6 [10] = assay: Upregulation of CXCL2 mRNA expression level in LPS-stimulated human MONO-MAC-6 cells at 5 uM preincubated for 30 mins followed by LPS stimulation measured after 2 hrs by oligonucleotide array hybridization assay (reference value: 4.20); format: functional
MONO-MAC-6 [11] = assay: Downregulation of TNFalpha mRNA expression level in LPS-stimulated human MONO-MAC-6 cells at 5 uM preincubated for 30 mins followed by LPS stimulation measured after 6 hrs by qRT-PCR method (reference value: 2.17); format: functional
MONO-MAC-6 [12] = assay: Downregulation of CCL4 mRNA expression level in human MONO-MAC-6 cells at 5 uM incubated for 30 mins measured after 4 hrs by oligonucleotide array hybridization assay relative to control; format: functional; method in brief: as §1
MONO-MAC-6 [13] = assay: Downregulation of CXCL2 mRNA expression level in human MONO-MAC-6 cells at 5 uM incubated for 30 mins measured after 1 hr by oligonucleotide array hybridization assay relative to control; format: functional; method in brief: as §1
MONO-MAC-6 [14] = assay: Downregulation of PTGS2 mRNA expression level in human MONO-MAC-6 cells at 5 uM incubated for 30 mins measured after 6 hrs by oligonucleotide array hybridization assay relative to control; format: functional; method in brief: as §1
MONO-MAC-6 [15] = assay: Downregulation of IL-6 mRNA expression level in human MONO-MAC-6 cells at 5 uM incubated for 30 mins measured after 1 hr by qRT-PCR method relative to control; format: functional

COc1ccc(CCN(C)CCCn2c3ccccc3c3ccccc32)cc1
fold change (FC) (MONO-MAC-6 [1]): 8.83 | fold change (FC) (MONO-MAC-6 [2]): 1.02 | fold change (FC) (MONO-MAC-6 [3]): 1.63 | Activity (PBMC): 19% | Ratio [4]: 0.38 | fold change (FC) (MONO-MAC-6 [5]): 8.04 | fold change (FC) (MONO-MAC-6 [6]): 1.11 | fold change (FC) (MONO-MAC-6 [7]): 1.24 | fold change (FC) (MONO-MAC-6 [8]): 1.57 | inhibition [9]: inactive | fold change (FC) (MONO-MAC-6 [10]): 3.88 | fold change (FC) (MONO-MAC-6 [11]): 1.16 | fold change (FC) (MONO-MAC-6 [12]): 1.55 | fold change (FC) (MONO-MAC-6 [13]): 1.12 | fold change (FC) (MONO-MAC-6 [14]): 2.23 | fold change (FC) (MONO-MAC-6 [15]): 1.04
